Screens as filed in PubChem BioAssay.
T cruzi intra: blocks T. cruzi growth inside host cells. activity score (inhibition), % at 5.01 µM. actives 4.9% (n = 22,000). AID 651903. intracellular Trypanosoma cruzi in host cells, plate reader; in the data active means activity score above about 55%; inconclusive means no clear call, values can overlap the other calls;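 further: parasites and compound incubated about four days before reading; 0% = median of neutral control wells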
A1 apoptosis 2: blocks A1, raising caspase activity; MEF A1-2A-BIM cells, caspase-Glo luminescence, 3 h; percent of clofoctol response, DMSO zero; caspase activation, % (no concentration beside the values); 24,000 tested, under 10 active; AID 2465; in the data active means caspase activation above about 5.9%; inconclusive means no clear call, values can overlap the other calls; inactive means below about 2.2%
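Material: A1-2A-BIM-expressing MEF cells. Buffer or medium: RPMI-1640 plus 10% FBS. Incubation: cells settled overnight, compound exposure 3 h at 37 °C, 5% CO2. Signal: Caspase-Glo 3/7 luminescence, 1 h at room temperature.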
INS-1E rescue: INS-1E beta cell protection from cytokine death; protection from cytokine-induced ATP loss, % at 10 µM; INS-1E cytokine-induced death, ATP luminescence, 48 h; normalised: neutral wells 0, positive control 100; actives 0.1% (n = 20,000);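 active means mean replicate protection from cytokine-induced ATP loss at least 50% and at least 75% of replicates each reaching 50%; inconclusive means meets only one of the two criteria, mean or replicate share; inactive means fails both the mean and replicate share criteria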
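Assay system: INS-1E rat cells / Quantity: 8000 cells per well / Medium: RPMI without phenol red, 5% FBS / Probe or stimulus: three-cytokine cocktail (IFN-γ, TNF-α, IL-1β) / Dosing: one compound concentration, pin transfer / Timing: 48 h co-treatment, 10 min post-lysis read / Technique: CellTiter-Glo luminescence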
* hit, by the source's call; ? = inconclusive; / = not tested or not shown. This excerpt belongs to a sample that is enriched for hits.

SMILES | T cruzi intra | A1 apoptosis 2 | INS-1E rescue
C[C@H]1CN([C@@H](C)CO)C(=O)c2cccc(NC(=O)Nc3ccc(C(F)(F)F)cc3)c2O[C@H]1CN(C)Cc1ccc2c(c1)OCO2 | 85* | / | -34
O=C(NO)c1ccc(C(=O)N/N=C/c2c[nH]c3ccccc23)cc1 | -3 | / | 8
C[C@H](CO)N1C[C@H](C)[C@H](CN(C)C(=O)Nc2cccc3ccccc23)Oc2ncc(-c3cccc(F)c3)cc2C1=O | 32 | 0 | /
O=C(CCCCCC(=O)Nc1ccccc1O)N/N=C/C1=CCCCC1 | / | 0 | /
COC(=O)CCCCCCC(=O)N/N=C/c1cc(OC)c(O)cc1Br | 4 | -1 | 2
C[C@H]1CN([C@@H](C)CO)C(=O)c2cccc(NC(=O)Nc3ccc(F)cc3)c2O[C@@H]1CN(C)C(=O)Nc1ccc(C(F)(F)F)cc1 | -1 | -1 | 1
Cc1ccc(S(=O)(=O)Nc2ccc3c(c2)C(=O)N([C@@H](C)CO)C[C@H](C)[C@H](CN(C)C(=O)Nc2ccc(C(F)(F)F)cc2)OCCCC[C@H](C)O3)cc1 | / | -1 | /
C[C@H](CO)N1C[C@H](C)[C@@H](CN(C)Cc2ccc(Cl)c(Cl)c2)Oc2c(NC(=O)Nc3cccc4ccccc34)cccc2C1=O | 68* | -2 | -17
C[C@@H]1CN([C@@H](C)CO)C(=O)Cc2cc(NC(=O)Nc3ccc(C(F)(F)F)cc3)ccc2O[C@@H]1CN(C)Cc1ccc(Cl)c(Cl)c1 | 57* | / | -37
COc1ccc(CN(C)C[C@@H]2Oc3ccc(NS(=O)(=O)c4ccc(OC)cc4)cc3CC(=O)N([C@H](C)CO)C[C@H]2C)cc1 | 70* | 1 | -8
C[C@@H]1CCCCO[C@H](CN(C)Cc2ccc(C(F)(F)F)cc2)[C@@H](C)CN([C@H](C)CO)C(=O)c2cc(NS(=O)(=O)c3cccs3)ccc2O1 | 18 | / | -9
COc1ccc(NC(=O)Nc2ccc3c(c2)CC(=O)N([C@@H](C)CO)C[C@@H](C)[C@@H](CN(C)Cc2ccc(C(=O)Nc4ccccc4N)cc2)O3)cc1 | 60* | 1 | -18
C[C@H](CO)N1C[C@H](C)[C@H](CN(C)S(=O)(=O)c2ccc(Cl)cc2)Oc2c(NC(=O)CCCCCC(=O)Nc3ccccc3N)cccc2C1=O | 74* | 1 | 10
Cc1noc(C)c1S(=O)(=O)Nc1ccc2c(c1)C(=O)N([C@H](C)CO)C[C@H](C)[C@H](CN(C)Cc1ccc(C(=O)Nc3ccccc3N)cc1)O2 | 79* | / | 13
C[C@H]1CN([C@@H](C)CO)C(=O)Cc2cc(NC(=O)Nc3ccccc3)ccc2O[C@@H]1CN(C)Cc1ccc(C(F)(F)F)cc1 | 27 | 0 | -24
COc1ccc(Br)cc1/C=N/NC(=O)c1ccccn1 | -20 | 0 | 10
C[C@H](CO)N1C[C@H](C)[C@H](CN(C)Cc2ccncc2)Oc2ccc(NC(=O)Nc3ccc(C(F)(F)F)cc3)cc2CC1=O | 61* | -1 | -19
Cc1ccc(S(=O)(=O)Nc2ccc3c(c2)CC(=O)N([C@@H](C)CO)C[C@H](C)[C@@H](CN(C)S(=O)(=O)c2ccccc2)O3)cc1 | -1 | / | 5
Cc1ccc(S(=O)(=O)N(C)C[C@H]2Oc3ccc(NS(=O)(=O)c4ccc(Cl)cc4)cc3CC(=O)N([C@H](C)CO)C[C@H]2C)cc1 | 78* | -1 | -19
CC(=O)NCCCC[C@@H]1NC(=O)[C@@H]2C[C@H](C(=O)NCc3ccc(F)cc3)[C@H](c3cccc(OCCO)c3)N2C1=O | / | 0 | /
C[C@@H]1CN([C@H](C)CO)C(=O)Cc2cc(NS(=O)(=O)c3ccc(Cl)cc3)ccc2O[C@H]1CN(C)Cc1ccc(Cl)c(Cl)c1 | 65* | / | 5
C[C@H](CO)N1C[C@H](C)[C@H](CN(C)Cc2ccc(-c3ccccc3)cc2)Oc2c(NC(=O)c3nc4ccccc4s3)cccc2C1=O | 60* | / | -42
C[C@H](CO)N1C[C@H](C)[C@H](CN(C)S(=O)(=O)c2ccc(Cl)cc2)Oc2ccc(NC(=O)Nc3ccc(C(F)(F)F)cc3)cc2CC1=O | 63* | / | -9
C[C@@H]1CN([C@H](C)CO)C(=O)c2cccc(NC(=O)NC3CCCCC3)c2O[C@H]1CN(C)CC1CCCCC1 | 83* | -1 | -57
C[C@@H]1CN([C@H](C)CO)C(=O)c2cc(NC(=O)Nc3cccc4ccccc34)ccc2O[C@@H]1CN(C)Cc1ccc(Cl)c(Cl)c1 | 54 | / | -12
SMILES | T cruzi intra | A1 apoptosis 2 | INS-1E rescue
O=C(Nc1ccccc1)c1ccc(CNc2nccc(-c3cccnc3)n2)cc1 | / | 0 | /
CC1(C)COC(CCC/C=N/NC(=O)CCCCCCC(=O)NO)OC1 | / | 1 | /
CC1(C)[C@H]2CC=C(/C=N\NC(=O)c3ccc(C(=O)NO)cc3)[C@@H]1C2 | 11 | 0 | 3
C[C@H]1CN([C@@H](C)CO)C(=O)c2cc(NS(=O)(=O)c3ccc(F)cc3)ccc2O[C@@H]1CN(C)Cc1ccc(Cl)c(Cl)c1 | 70* | / | -2
C[C@@H]1CN([C@H](C)CO)C(=O)Cc2cc(NC(=O)CCC(F)(F)F)ccc2O[C@@H]1CN(C)Cc1ccc(Oc2ccccc2)cc1 | 63* | 1 | -72
O=C(CCCCCC(=O)Nc1ccccc1O)N/N=C/c1ccccc1C(=O)O | -9 | -1 | -7
O=C(NO)c1cccc(C(=O)N/N=C/c2nccs2)c1 | -15 | -1 | -8
C[C@H]1CN([C@@H](C)CO)C(=O)c2cc(NC(=O)Nc3cccc4ccccc34)ccc2O[C@H]1CN(C)Cc1ccccc1 | -16 | 1 | -5
CC1(C)COC(CCC/C=N/NC(=O)c2ccccc2O)OC1 | -10 | 1 | -11
COC(=O)C(CC#Cc1ccc2c(c1)[C@]1(C(=O)N2)[C@H](c2ccc(O)cc2)N2[C@H](c3ccccc3)[C@H](c3ccccc3)OC(=O)[C@H]2[C@@H]1C(=O)O)C(=O)OC | / | 1 | /
COc1ccc(NC(=O)Nc2ccc3c(c2)CC(=O)N([C@@H](C)CO)C[C@H](C)[C@@H](CN(C)Cc2ccc(C(F)(F)F)cc2)O3)cc1 | 74* | / | -19
COc1ccc(CN(C)C[C@@H]2Oc3ccc(NS(=O)(=O)c4ccc(Cl)cc4)cc3CC(=O)N([C@@H](C)CO)C[C@@H]2C)cc1 | 3 | 0 | 2
O=C(CCCCCCC(=O)Nc1ccccc1O)N/N=C/c1coc2ccccc2c1=O | -19 | / | -1
C[C@@H]1CN([C@H](C)CO)C(=O)Cc2cc(NS(=O)(=O)c3ccc(F)cc3)ccc2O[C@@H]1CN(C)Cc1ccc(C(F)(F)F)cc1 | 60* | / | -48
Cc1noc(C)c1S(=O)(=O)Nc1ccc2c(c1)CC(=O)N([C@@H](C)CO)C[C@H](C)[C@H](CN(C)Cc1ccc(Cl)c(Cl)c1)O2 | 55 | / | -25
Cc1cccc(CN(C)C[C@@H]2Oc3ncc(-c4ccc(F)cc4)cc3C(=O)N([C@H](C)CO)C[C@@H]2C)c1 | 34 | / | /
COc1ccc(S(=O)(=O)N(C)C[C@@H]2Oc3c(NS(=O)(=O)c4ccccc4)cccc3C(=O)N([C@@H](C)CO)C[C@H]2C)cc1 | 15 | -1 | 10
C[C@@H]1CN([C@H](C)CO)C(=O)c2cccc(NC(=O)Nc3ccc(C(F)(F)F)cc3)c2O[C@H]1CN(C)Cc1ccc(Oc2ccccc2)cc1 | 42 | -1 | -4
C[C@@H]1CCCCO[C@H](CN(C)Cc2ccccc2)[C@H](C)CN([C@@H](C)CO)C(=O)c2cc(NC(=O)Nc3ccc(C(F)(F)F)cc3)ccc2O1 | / | -1 | /
